Measurements: the EternaBench riboswitch data

Test system: MS2 coat protein
Assay: apparent Kd, MS2 coat protein; higher = weaker binding; RNA-MaP array; FMN 200 µM where present
In short: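 Binding was read on Illumina sequencing-chip clusters where stalled E. coli RNA polymerase had transcribed each design. A titration of SNAP-549-labelled MS2 coat protein began at 0.7 or 1.5 nM and doubled to 3 µM, once without ligand and once with constant ligand, in 100 mM Tris-HCl pH 7.5, 80 mM KCl, 4 mM MgCl2, BSA, DTT, yeast tRNA and Tween-20. The apparent Kd is the median of filtered per-cluster binding-curve fits, based on green signal normalised to red-channel RNA signal and control-cluster median Fmax.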

[1] = designed as: OFF switch for flavin mononucleotide, no ligand
[2] = ligand present: flavin mononucleotide, designed as: OFF switch for flavin mononucleotide
[3] = designed as: ON switch for flavin mononucleotide, no ligand
[4] = ligand present: flavin mononucleotide, designed as: ON switch for flavin mononucleotide

Sequence: AAAAAGGCAGGAUAUACAUGAGGAUCACCCAUGUUAAAAAAAAAAAAAAAAAAAAAGUGUAGAAGGGCCAAAAA
- apparent Kd [1]: 55.6 nM
- apparent Kd [2]: 55 nM

Sequence: AACGCGUCAGGAUAUGCCAUAAAUUACGUAGUACGACCAUAGUAGAAGGGACAUGAGGAUCACCCAUGUGGGUA
- apparent Kd [1]: 177 nM
- apparent Kd [2]: 137 nM

Sequence: GUGUACAGAGGAUAUGCACGAGUAGUUACGAAAGUAACUACACAUGAGGAUCACCCAUGUAGAAGGCUGUACAC
- apparent Kd [1]: 13.2 nM
- apparent Kd [2]: 16.9 nM

Sequence: AAGACCAGAGGAUAUCAGACGCGGCACAUGAGGAUCACCCAUGUAUUCCCGUCUGCCGACUGAGAAGGUUGGAAAG
- apparent Kd [1]: 12.5 nM
- apparent Kd [2]: 17 nM

Sequence: CUUUUGUGAGGAUAUCAGGUGUGCUAGCGUACUGGUACAUCUGAGAAGGCACAUGAGGAUCACCCAUGUUUCUA
- apparent Kd [1]: 84.9 nM
- apparent Kd [2]: 74.2 nM

Sequence: AAUAAACAUGAGGAUCACCCAUGUGGUGGCCCAUGAGGAUAUCCGUACGCAAUGCGCACAGGAGAAGGCAUAGCCA
- apparent Kd [3]: 33.9 nM
- apparent Kd [4]: 90.8 nM

Sequence: GGAAAUCAUGUAGGAUAUGCAUGGCGAAGCUACGCAGAAGGACAUGAGGAUCACCCAUGUUCUAGCUACCGAGUUCGGUGGCAA
- apparent Kd [1]: 21.6 nM
- apparent Kd [2]: 114 nM

Sequence: GGGCCGGUGGAGAAGGAGCUUGCGAAACGCAUGCUAGGAUAUCCACAUGAGGAUCACCCAUGUGGGAAUAUCUGAUUUUCACAG
- apparent Kd [1]: 3.82 nM
- apparent Kd [2]: 4.76 nM

Sequence: UGUAUGGACAGAGGAUAUGCCGAUAGGCUCUACUAUCGAAGAAUCCUCACAUGAGGAUCACCCAUGUAGAAGGCUGUCCAUACU
- apparent Kd [1]: 18.1 nM
- apparent Kd [2]: 41.3 nM

Sequence: UAGGACUACGUAGGAUAUGUAGUAGAUUACUACAUGAGGAUCACCCAUGUAAGCAUGUUAUUAGGACAGAAGGACGUGGUAAAU
- apparent Kd [3]: 30.4 nM
- apparent Kd [4]: 11.1 nM

Sequence: UGCGAACAGGCUAACAUGAGGAUCACCCAUGUGGACUCAUGGUAGGAUAUCGGGAAGGAGGAAACCGAGAAGGGCCGGUGAGCA
- apparent Kd [3]: 133 nM
- apparent Kd [4]: 77.5 nM

Sequence: ACGCUCAGAGGAUAUACAUGAGGAUCACCCAUGUGUUACCGAGGAGUACGGUCGUCACGUAGAAGGCUGGGUAA
- apparent Kd [1]: 17.9 nM
- apparent Kd [2]: 63.2 nM

Sequence: UCCUUGUCCUGAGGAUAUCCGUGGUUACCGACAGGAGAAGGCAGGACAUGAGGAUCACCCAUGUACCCAGAAAACGUGCAGAGU
- apparent Kd [1]: 133 nM
- apparent Kd [2]: 210 nM

Sequence: UGUUGUAUUACAGGAUAUCUAUUAUAUUUAUUUAGAGAAGGGUAUUCACAUGAGGAUCACCCAUGUAUAUACGAGGAAGUUGUG
- apparent Kd [3]: 49.6 nM
- apparent Kd [4]: 55.1 nM

Sequence: UGUCCUUGAGGCUCGGACGUGUCGCCAGAAGGCAAUUUCUGACAUGAGGAUCACCCAUGUCCAAUUGAGGAUAUGGCUGCGAAG
- apparent Kd [3]: 27.2 nM
- apparent Kd [4]: 7.52 nM

Sequence: UGCAUUACUUAGAAGGGAUAUAUAUAAUUUUAAUCAGGAUAUAGAUACAAUACAACAUGAGGACAUGAGGAUCACCCAUGUAUU
- apparent Kd [3]: 19.9 nM
- apparent Kd [4]: 14 nM

Sequence: GGAUAGGACAGAGGAUAUACGUGCUAGAGAUACUAGCAACAUUUCCUCACAUGAGGAUCACCCAUGUAGAAGGCUGUCCUAUCG
- apparent Kd [1]: 8.16 nM
- apparent Kd [2]: 190 nM

Sequence: CUCAGCUCGUGAGGAUAUACAACACUGCUUCGGCAGUGUAUUAAGAUCACAUGAGGAUCACCCAUGUAGAAGGCACGAGCUGAU
- apparent Kd [1]: 14.3 nM
- apparent Kd [2]: 246 nM

Sequence: UUACUCAUGUAAGGAUAUGCAGCCGAAACGGCUGCAGAAGGUACUAAAAUACAUGAGGAUCACCCAUGUCUUUUUAAUAUAGAC
- apparent Kd [3]: 151 nM
- apparent Kd [4]: 80.1 nM

Sequence: UCAUCAACGGGCGGGUCGGUUGGACAUGAGGAUCACCCAUGUAGAAGGACCGGUGGGCUCCGGCGGUAGGAUAUACAUUUGGUG
- apparent Kd [1]: 8.14 nM
- apparent Kd [2]: 13.3 nM

Sequence: UCCUCACAUGAGGAUCACCCAUGUGAGGAUAUGGGCCCGGGCCCGUUCGGGCCCGGGCCCAGAAGGCACUGGGU
- apparent Kd [1]: 42.1 nM
- apparent Kd [2]: 19 nM

Sequence: GGAGAACAUGAGGAUCACCCAUGUGAGAGGGAUGUAGGAUAUGUGAGGAGUAAAGGAGGGACAGAAGGACAGAGAU
- apparent Kd [3]: 45.8 nM
- apparent Kd [4]: 43.8 nM

Sequence: AACCGCGACCGGCCUGGCACGUCGAGAAGGGUACGUGACUUGCUUUACAUGAGGAUCACCCAUGUACAGGAUAUCGAAUAGCCG
- apparent Kd [1]: 8.4 nM
- apparent Kd [2]: 11 nM

Sequence: AGAUCAGUCUGAGUGCCUCGCGCGAGAAGGUACAGUGUUGUCCUGUUACAUGAGGAUCACCCAUGUAAGGAUAUCGCCGAGGAG
- apparent Kd [1]: 7.86 nM
- apparent Kd [2]: 28.4 nM

Sequence: UGGGAUGGCUAGAAGGCUCCGUAAACUACAGGGAGAGGAUAUGGCACAUGAGGAUCACCCAUGUGUACCUGUAGGUGAUCCACA
- apparent Kd [1]: 19 nM
- apparent Kd [2]: 90.8 nM

Sequence: GCCGGAUUUGUGAGGAUAUACCUAUGGAUACAUAGGUAGAAGGCACAUGAGGAUCACCCAUGUACCUCACCGGC
- apparent Kd [1]: 16.7 nM
- apparent Kd [2]: 69.2 nM

Sequence: CGCAACUUUUCUCAUGUAAACAUGAGGAUCACCCAUGUAAUGAGAAGGAGGAGGAAGAGAGAAUCCUAGGAUAUCAGAGUUGCG
- apparent Kd [1]: 7.12 nM
- apparent Kd [2]: 6.01 nM

Sequence: GGGUGAUCAGGAUAUACAGAAAUGCGAAAGCAUUUCUGUAAACAUGAGGAUCACCCAUGUAGAAGGAAACUUCA
- apparent Kd [1]: 17.9 nM
- apparent Kd [2]: 13.8 nM

Sequence: CAGAAGUCAGGAUAUGCAUGGCGGGACUUGCGUCGUGGCGUGCAGAAGGGACAUGAGGAUCACCCAUGUAAAGU
- apparent Kd [1]: 53.5 nM
- apparent Kd [2]: 69.7 nM

Sequence: ACAAGAUCAGGAUAUACAUGAGGAUCACCCAUGUUUAUCAAAAAGGGACUUUCUUAAUGUAGAAGGGAUCUUGU
- apparent Kd [1]: 27.5 nM
- apparent Kd [2]: 83.9 nM

Sequence: UAAUGUGACAUGAGGAUCACCCAUGUAGACAUGGGAAGGUCGUAGGAUAUGCUGAUGAUUUUUUUGCAGAAGGACGUCAAGGAG
- apparent Kd [3]: 268 nM
- apparent Kd [4]: 138 nM

Sequence: ACAUGAGGAUCACCCAUGUUUACAUGGAUUAUUAAUCUUGGAUAGGAUAUGUUAGUUAAGUAUUUACAGAAGGAUCAAUUCCUU
- apparent Kd [1]: 27.7 nM
- apparent Kd [2]: 20.2 nM

Sequence: AUAGAAGUCUAGAAGGACCUAGCUGUAUACCAUCAGGUAUAUACGCUAGGUAGGAUAUGGGACAUGAGGAUCACCCAUGUGUUG
- apparent Kd [3]: 48 nM
- apparent Kd [4]: 22.6 nM

Sequence: AUGCUCAUAGGAUAUAGAUUGAUUCACAUGAGGAUCACCCAUGUAAACUCUACUUUUUAACUAGAAGGAUGUUUUU
- apparent Kd [1]: 24.7 nM
- apparent Kd [2]: 23.5 nM

Sequence: GUGGUCAGACAUGAGGAUCACCCAUGUGGAAUAAAUAAGGAAUAGGAUAUGGAAUAUAGGAUAUACCAGAAGGGUUGGUUGGUG
- apparent Kd [3]: 98.4 nM
- apparent Kd [4]: 114 nM

Sequence: CGCCUGGGAGGAUAUCCAAUAUAUGACAUGAGGAUCACCCAUGUUUCCACUCGUACCUCCGGAGAAGGCCCUGCGU
- apparent Kd [1]: 22.2 nM
- apparent Kd [2]: 23.5 nM

Sequence: UACGGACAUGAGGAUCACCCAUGUGAGGAUAUCGGUACCGAUAGCAUAAUAUACUCGGCGAGAAGGCACAGCGU
- apparent Kd [1]: 30 nM
- apparent Kd [2]: 31.8 nM

Sequence: CGUUCACAUGAGGAUCACCCAUGUCAGAUUUGGUCAGGAUAUGGUCUGCUUCCGCUAUUGCCAGAAGGGACUUUUG
- apparent Kd [3]: 28.9 nM
- apparent Kd [4]: 22.7 nM

Sequence: CGAUAGGACAGAGGAUAUACACAUGAGGAUCACCCAUGUAAUUACAAUUCUUAAGAUUCAAACAUGUAGAAGGCUGUCCUAUCG
- apparent Kd [1]: 35.9 nM
- apparent Kd [2]: 13.1 nM

Sequence: UGGUACUAGUGAGGAUAUGGGAAGAUACAUGAGGAUCACCCAUGUUUAAGAAUGCCGAGAGGCAACUAGAAGGCCCUAGUACCU
- apparent Kd [3]: 388 nM
- apparent Kd [4]: 35.8 nM

Sequence: GACAUGGUCCAGAAGGGCUAUUUAUUUAAGUAUGAUUUAGAACAGCAUAGCAGGAUAUGGCUAACAUGAGGAUCACCCAUGUUC
- apparent Kd [3]: 20.1 nM
- apparent Kd [4]: 13.3 nM

Sequence: CCCGUGUAAGGAUAUGACAAUGGUAUCUUCGGAUACCAUUGUCAGAAGGUACAUGAGGAUCACCCAUGUAACAC
- apparent Kd [1]: 28.8 nM
- apparent Kd [2]: 108 nM

Sequence: CCCAGUGCAUCAGGAUAUCCUCACAUGAGGAUCACCCAUGUAAUGAGCCGAGGAGAAGGGAUGUGAACUCCAGUUACCGAUCGU
- apparent Kd [3]: 267 nM
- apparent Kd [4]: 42.2 nM

Sequence: GUGUCUUGGGAGAAGGCCGUAUGCAAAGCAUACGGAGGAUAUUCAUACCGGAAACGGACAUGAGGAUCACCCAUGUGGCACAAA
- apparent Kd [3]: 947 nM
- apparent Kd [4]: 34.8 nM

Sequence: UGUAGUUCAGGAUAUGAUGUUUAAUACAUGAGGAUCACCCAUGUAGAUCCUGAAUUAACAUCAGAAGGGAAUAUUU
- apparent Kd [1]: 20.7 nM
- apparent Kd [2]: 45.2 nM

Sequence: AAAUUAAGAAGAGGAUAUUGACAUGAGGAUCACCCAUGUAUUUGGGAAUGUUUACUGAAUUCUUACGAGAAGGUUUACGAACUU
- apparent Kd [1]: 191 nM
- apparent Kd [2]: 132 nM

Sequence: AUUAUUAAGGUAGGAUAUAGUAUAAUAAUUAAAUUAGAAGGAUCUCACAUGAGGAUCACCCAUGUAAGAGGAUCACCCAUGUAU
- apparent Kd [1]: 10.3 nM
- apparent Kd [2]: 10.4 nM

Sequence: AAUUUUUAACAGAAGGCGUUUAUAGUUAAGUUACGAGGAUAUGUAUUACAUGAGGAUCACCCAUGUUACUAGGGUAGUAUAUAA
- apparent Kd [3]: 22.1 nM
- apparent Kd [4]: 20.7 nM
